A short description of data set [1]: Photophysical characterization and relative fluorescence quantum yield. The format is physicochemical. Particulars: for Quantum Yield (relative fluorescence quantum yield, ΦFrel): ethanol, standard coumarin 343, 405/475 nm. An outline of the steps: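 Relative quantum yield in ethanol: absorbance at 405 nm and fluorescence at ex/em 405/475 nm were measured for samples and for the coumarin 343 reference (Q_r 0.63 in ethanol). The refractive-index ratio was taken as 1.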

The nature of data set [2]: Microplate time- and pH-dependent fluorescence response to ONOO−. Particulars: probe 1 μM, ONOO− 600 μM. An outline of the steps: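 Water-soluble probe (1 μM) was treated with ONOO⁻ (600 μM) in 50 mM MES (pH 5.8) or 50 mM Tris (pH 6.8, 7.8, 8.8). Fluorescence (ex/em 405/475 nm) was read on a microplate reader over time and expressed relative to untreated samples at t = 0 min.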

Data set [3] in a line: Selectivity against RONS, microplate F/F0. Particulars: for F/F0: probe 1 μM. In outline: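 Probe (1 μM final, from a 100 μM DMSO stock) was mixed with each RONS (estimated 600 μM) in 50 mM Tris pH 7.5 containing 600 μM EDTA. HO· was generated in situ from Fe(ClO₄)₂ plus H₂O₂ (36 mM), and ¹O₂ from NaOCl plus H₂O₂. Plate fluorescence (405/475 nm) was read at 1 and 60 min; F/F₀ = 60-min reading over t₀.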

Data set [4] relates to PCLS. The data set can be described thus: Confocal imaging of PCLS exposed to nitrogen mustard. In kind it is cell-based, mice. Particulars: 75 μM TEG-TC-ONOO–, compared to 75 μM LNPs with ∼4 μM DPPC-TC-ONOO–.
Data set [5] in a line: Solubility, stated in words. Particulars: aqueous media and buffers. The format is physicochemical.
Data set [6] is described as follows: Determination of pKa by UV-Vis absorbance. The format is physicochemical. The settings on record: MES and Tris buffers of different pH, pH 5.2.
A short description of data set [7]: pH dependence of fluorescence intensity. The format is physicochemical. Particulars: 405/475 nm; 1 µM.
For data set [8] the following is noted: cited from earlier work.
Data set [9] is described as follows: Competitive oxidation assay with the ketone 1. The settings on record: ketone 1 (600 μM) alone treated with ONOO− (600 μM), Tris pH 7.5. In outline: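 Ketone-competition variant of the microplate assay in 50 mM Tris pH 7.5: ketone competitor (600 μM) with ONOO⁻ (600 μM), alone or added after the probe (1 μM) had been pre-mixed 5 min with ONOO⁻ (600 μM). Probe plus ONOO⁻ without competitor was run in parallel. Fluorescence (ex/em 405/475 nm) was followed over time.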

For data set [10] the following is noted: in ethanol, cited from earlier work.

By pKa is commonly meant the negative logarithm of the acid dissociation constant.

Like-named read-outs stand apart in the source and are kept apart here.

In the case of `O=C(Oc1ccc(CCC(=O)C(F)(F)F)cc1)Oc1ccc2cc(-n3cc(COCCOCCOCCO)nn3)c(=O)oc2c1` [TEG-TC-ONOO^–, 3-(4-((2-(2-(2-hydroxyethoxy)ethoxy)ethoxy)methyl)-1H-1,2,3-triazol-1-yl)-2-oxo-2H-chromen-7-yl (4-(4,4,4-trifluoro-3-oxobutyl)phenyl) carbonate], in data set [1], the Brightness worked out at 358, the “Extinction Coefficient” value worked out at 4475 M⁻¹ cm⁻¹, the “Max Em” value amounted to 472.0 nm and the “Max Ex” value was 400.0 nm. Also, in data set [1], the Relative brightness is given as 1.4 and the “Quantum Yield (relative fluorescence quantum yield, ΦFrel)” value is 0.08. Moreover, the fluorescence generation result in [2] (pH 5.8 and 6.8) is on record as “little or no fluorescence generation”. The “fluorescence relative to untreated sample (t = 0 min)” value in data set [2] (pH 7.8, until 30 min) is “up to 6.5 times”. Further, the “fluorescence relative to untreated sample (t = 0 min)” value in [2] (pH 8.8, until 30 min) is no more than 8 times. Also, in data set [3], the “relative fluorescence enhancement for ONOO− compared to the other RONS” value is recorded as roughly 36 fold. Besides, in data set [3] (H2O2 600 μM, 60 min), the “fluorescence intensity stronger than background” value is 16% and the F/F0 was 1.16. In data set [3] (ONOO− 600 μM, 60 min), this molecule showed an increase in fluorescence of roughly 570% and a F/F0 of 6.69. This molecule registered an increase in fluorescence in data set [3] (absence of a redox species, 60 min) of 13%. For the same molecule, the F/F0 in data set [3] (absence of a redox species, 60 min, Tris pH 7.5) is reported as 1.13. In data set [3] (species other than ONOO−, 600 μM, 60 min), the change in fluorescence entry is listed as “only negligible levels of change in fluorescence”. Besides, the F/F0 in data set [3] (·NO 600 μM, 60 min) is given as 1.03. For the same molecule, in data set [4], the “signal within PCLS exposed to NM (405 nm excitation)” value was “considerably weak signals”. The solubility result in [5] is recorded as “highly soluble”.
As for `O=c1oc2cc(O)ccc2cc1-n1cc(COCCOCCOCCO)nn1` [TEG-TC, 7-hydroxy-3-(4-((2-(2-(2-hydroxyethoxy)ethoxy)ethoxy)methyl)-1H-1,2,3-triazol-1-yl)-2H-chromen-2-one], in [1], the Brightness is 10305, the “Extinction Coefficient” value was determined as 15613 M⁻¹ cm⁻¹, the “Max Em” value stood at 471.4 nm and the “Max Ex” value is reported as 397.0 nm. In data set [1], the Relative brightness amounted to 41.1 and the “Quantum Yield (relative fluorescence quantum yield, ΦFrel)” value is recorded as 0.66. For the same molecule, in data set [6], the pKa turned out to be 7.1 ± 0.1. Further, in data set [7], the “fluorescence signal intensity at pH 7.5–8.8 relative to pH 5.8” value is on record as 18- to 20 fold.
Take `O=NOO` [ONOOH, peroxynitrous acid]: in data set [8], the chemical half-life was 0.63 s and the pKa was 6.8. The biological half-life in [8] (estimated, depends on concentration of biological targets) is 10–20 ms.
As for `O=C(CCc1ccc(O)cc1)C(F)(F)F` [Compound 1, 1,1,1-trifluoro-4-(4-hydroxyphenyl)butan-2-one], in data set [9], the fluorescence generation entry was “no fluorescence”.
Regarding `O=C(O)c1cc2cc3c4c(c2oc1=O)CCCN4CCC3` [coumarin 343], in [10], the “absolute fluorescence quantum yield (ΦF)” value is recorded as 0.63. The “quantum yield of reference standard (Qr)” value in data set [10] (ref Sigma Aldrich) is given as 0.63.

(Values after article PMC10746523 (iScience, 2023).)
